Laboratory results reported in ChEMBL document CHEMBL4184148 (Bioorg Med Chem Lett, 2017).

Key:
[1] = molecular target: Ephrin type-B receptor 3 (Homo sapiens) (UniProt P54753); assay: Binding affinity to wild-type human partial length EPHB3 (Q599 to T928 residues) expressed in Escherichia coli BL21 at 1 uM by Kinomescan method relative to control
[2] = molecular target: Tyrosine-protein kinase Yes (Homo sapiens) (UniProt P07947); assay: Binding affinity to wild-type human partial length YES (T257 to L543 residues) expressed in Escherichia coli BL21 at 1 uM by Kinomescan method relative to control
[3] = molecular target: Dual specificity testis-specific protein kinase 1 (Homo sapiens) (UniProt Q15569); assay: Binding affinity to wild-type human full length TESK1 (R37 to S626 residues) expressed in Escherichia coli BL21 at 1 uM by Kinomescan method relative to control
In short: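 Kinome-wide competition binding panel run by an outside provider, with each compound tested at a single concentration. Activity is read against the kinase panel.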

[4] = molecular target: Cyclin-dependent kinase 4 (Homo sapiens) (UniProt P11802); assay: Binding affinity to wild-type human full length CDK4 (M1 to E303 residues) expressed in HEK293 cells at 1 uM by Kinomescan method relative to control; format: cell-based
Chain of Cyclin-dependent kinase 4 (Homo sapiens) (P11802 whole entry, the tested form may be a part): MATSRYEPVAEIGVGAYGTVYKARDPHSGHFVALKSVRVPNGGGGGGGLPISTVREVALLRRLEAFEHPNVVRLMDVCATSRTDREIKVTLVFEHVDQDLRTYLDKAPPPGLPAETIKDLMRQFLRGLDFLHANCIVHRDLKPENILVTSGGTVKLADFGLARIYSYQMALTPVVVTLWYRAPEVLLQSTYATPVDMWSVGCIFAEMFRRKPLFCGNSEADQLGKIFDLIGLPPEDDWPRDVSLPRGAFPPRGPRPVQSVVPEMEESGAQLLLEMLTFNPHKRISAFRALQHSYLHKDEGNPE

[5] = system: Mast/stem cell growth factor receptor Kit (Homo sapiens), P10721 [D816H]; assay: Binding affinity to human partial length KIT D816H mutant (I571 to D952 residues) expressed in HEK293 cells at 1 uM by Kinomescan method relative to control; format: cell-based
[6] = molecular target: Mitogen-activated protein kinase kinase kinase 1 (Homo sapiens) (UniProt Q13233); assay: Binding affinity to wild-type human partial length MAP3K1 (L1202 to W1512 residues) expressed in HEK293 cells at 1 uM by Kinomescan method relative to control; format: cell-based
[7] = molecular target: Ribosomal protein S6 kinase alpha-5 (Homo sapiens) (UniProt O75582); assay: Binding affinity to wild-type human partial length N-terminal RPS6KA5 kinase domain 1 expressed in Escherichia coli BL21 at 1 uM by Kinomescan method relative to control
Chain of Ribosomal protein S6 kinase alpha-5 (Homo sapiens) (O75582 whole entry, looked up, the tested form may be a part): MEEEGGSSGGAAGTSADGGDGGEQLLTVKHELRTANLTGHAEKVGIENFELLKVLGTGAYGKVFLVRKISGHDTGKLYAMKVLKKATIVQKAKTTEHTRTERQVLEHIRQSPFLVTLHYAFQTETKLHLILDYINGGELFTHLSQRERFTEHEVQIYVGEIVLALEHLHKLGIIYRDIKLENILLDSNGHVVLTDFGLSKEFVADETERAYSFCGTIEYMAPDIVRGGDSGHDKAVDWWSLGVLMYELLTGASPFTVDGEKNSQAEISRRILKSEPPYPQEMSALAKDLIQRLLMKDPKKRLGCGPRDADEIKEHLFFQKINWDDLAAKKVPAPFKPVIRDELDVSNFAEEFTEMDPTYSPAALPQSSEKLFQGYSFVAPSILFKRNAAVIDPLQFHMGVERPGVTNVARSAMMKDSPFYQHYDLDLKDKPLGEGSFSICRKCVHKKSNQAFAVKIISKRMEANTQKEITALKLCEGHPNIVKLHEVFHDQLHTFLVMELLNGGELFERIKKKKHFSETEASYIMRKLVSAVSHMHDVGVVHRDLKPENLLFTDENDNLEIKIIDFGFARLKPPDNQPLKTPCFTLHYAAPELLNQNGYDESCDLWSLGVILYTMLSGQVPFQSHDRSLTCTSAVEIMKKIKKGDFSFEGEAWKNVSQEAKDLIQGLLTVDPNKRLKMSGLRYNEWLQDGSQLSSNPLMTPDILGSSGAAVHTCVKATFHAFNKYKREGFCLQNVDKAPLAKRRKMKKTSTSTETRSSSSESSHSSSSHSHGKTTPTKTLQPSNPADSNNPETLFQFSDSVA

[8] = molecular target: Phosphatidylinositol 5-phosphate 4-kinase type-2 gamma (Homo sapiens) (UniProt Q8TBX8); assay: Binding affinity to wild-type human partial length PIP5K2C (M1 to A421 residues) expressed in HEK293 cells at 1 uM by Kinomescan method relative to control; format: cell-based
[9] = molecular target: Death-associated protein kinase 2 (Homo sapiens) (UniProt Q9UIK4); assay: Binding affinity to wild-type human full length DAPK2 (M1 to S370 residues) expressed in Escherichia coli BL21 at 1 uM by Kinomescan method relative to control
In short: (§1)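 Run as one kinome-wide competition binding panel with each compound at a single fixed concentration. Results were plotted as a kinome-wide selectivity map.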

[10] = system: Receptor-type tyrosine-protein kinase FLT3 (Homo sapiens), P36888 [D835V]; assay: Binding affinity to human partial length FLT3 D835V mutant (V592 to Y969 residues) expressed in Escherichia coli BL21 at 1 uM by Kinomescan method relative to control
[11] = molecular target: Serine/threonine-protein kinase 16 (Homo sapiens) (UniProt O75716); assay: Binding affinity to wild-type human partial length STK16 (G11 to I305 residues) expressed in Escherichia coli BL21 at 1 uM by Kinomescan method relative to control
Chain of Serine/threonine-protein kinase 16 (Homo sapiens) (O75716 whole entry, the tested form may be a part): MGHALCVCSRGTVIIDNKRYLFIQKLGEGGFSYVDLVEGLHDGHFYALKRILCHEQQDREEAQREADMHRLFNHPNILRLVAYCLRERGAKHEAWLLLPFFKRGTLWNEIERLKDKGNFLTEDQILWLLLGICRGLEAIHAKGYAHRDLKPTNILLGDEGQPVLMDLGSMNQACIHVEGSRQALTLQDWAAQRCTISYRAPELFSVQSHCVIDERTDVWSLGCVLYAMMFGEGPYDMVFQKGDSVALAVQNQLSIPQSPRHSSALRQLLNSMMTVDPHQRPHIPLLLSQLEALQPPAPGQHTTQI

[12] = molecular target: Cyclin-dependent kinase 2 (Homo sapiens) (UniProt P24941); assay: Binding affinity to wild-type human full length CDK2 (M1 to L298 residues) expressed in Escherichia coli BL21 at 1 uM by Kinomescan method relative to control
[13] = molecular target: Serine/threonine-protein kinase PAK 4 (Homo sapiens) (UniProt O96013); assay: Binding affinity to wild-type human partial length PAK4 (Q144 to R438 residues) expressed in Escherichia coli BL21 at 1 uM by Kinomescan method relative to control
Chain of Serine/threonine-protein kinase PAK 4 (Homo sapiens) (O96013 whole entry, looked up, the tested form may be a part): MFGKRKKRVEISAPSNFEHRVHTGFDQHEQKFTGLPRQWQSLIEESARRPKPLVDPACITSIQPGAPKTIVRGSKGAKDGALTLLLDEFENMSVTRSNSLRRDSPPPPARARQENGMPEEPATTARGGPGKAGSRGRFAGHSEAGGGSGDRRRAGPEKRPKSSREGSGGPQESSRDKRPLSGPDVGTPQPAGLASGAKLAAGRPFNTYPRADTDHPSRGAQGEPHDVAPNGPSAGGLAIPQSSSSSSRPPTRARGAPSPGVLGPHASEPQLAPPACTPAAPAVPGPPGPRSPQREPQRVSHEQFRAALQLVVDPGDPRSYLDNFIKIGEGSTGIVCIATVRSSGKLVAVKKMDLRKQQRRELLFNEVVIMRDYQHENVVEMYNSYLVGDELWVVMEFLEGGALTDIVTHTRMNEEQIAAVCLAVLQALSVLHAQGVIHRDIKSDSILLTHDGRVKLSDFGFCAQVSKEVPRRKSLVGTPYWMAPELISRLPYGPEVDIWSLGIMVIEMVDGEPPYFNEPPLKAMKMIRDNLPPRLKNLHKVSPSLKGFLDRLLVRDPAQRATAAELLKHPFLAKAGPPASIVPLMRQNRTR

[14] = molecular target: Ephrin type-B receptor 1 (Homo sapiens) (UniProt P54762); assay: Binding affinity to wild-type human partial length EPHB1 (P589 to T911 residues) expressed in Escherichia coli BL21 at 1 uM by Kinomescan method relative to control
[15] = molecular target: Mitogen-activated protein kinase kinase kinase kinase 4 (Homo sapiens) (UniProt O95819); assay: Binding affinity to wild-type human partial length MAP4K4 (M1 to R310 residues) expressed in Escherichia coli BL21 at 1 uM by Kinomescan method relative to control
[16] = molecular target: Dual specificity mitogen-activated protein kinase kinase 3 (Homo sapiens) (UniProt P46734); assay: Binding affinity to wild-type human full length MEK3 (M1 to S318 residues) expressed in HEK293 cells at 1 uM by Kinomescan method relative to control; format: cell-based; in short: as §1
[17] = molecular target: Serine/threonine-protein kinase 35 (Homo sapiens) (UniProt Q8TDR2); assay: Binding affinity to wild-type human partial length STK35 (G182 to A534 residues) expressed in Escherichia coli BL21 at 1 uM by Kinomescan method relative to control
Chain of Serine/threonine-protein kinase 35 (Homo sapiens) (Q8TDR2 whole entry, the tested form may be a part): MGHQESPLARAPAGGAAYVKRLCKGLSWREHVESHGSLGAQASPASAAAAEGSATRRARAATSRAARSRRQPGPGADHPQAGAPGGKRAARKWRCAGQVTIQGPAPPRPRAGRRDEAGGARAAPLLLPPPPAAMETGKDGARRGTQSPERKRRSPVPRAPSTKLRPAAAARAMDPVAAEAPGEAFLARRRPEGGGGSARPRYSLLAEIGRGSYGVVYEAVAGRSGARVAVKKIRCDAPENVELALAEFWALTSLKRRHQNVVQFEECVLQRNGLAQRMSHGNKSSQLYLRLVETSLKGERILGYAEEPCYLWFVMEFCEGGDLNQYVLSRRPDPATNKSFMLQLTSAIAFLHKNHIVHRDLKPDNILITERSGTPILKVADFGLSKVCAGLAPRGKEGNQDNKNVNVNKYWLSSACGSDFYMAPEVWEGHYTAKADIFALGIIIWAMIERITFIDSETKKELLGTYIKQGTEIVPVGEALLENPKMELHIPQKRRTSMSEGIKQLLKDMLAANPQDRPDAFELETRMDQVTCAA

[18] = molecular target: Serine/threonine-protein kinase STK11 (Homo sapiens) (UniProt Q15831); assay: Binding affinity to wild-type human full length LKB1 (M1 to Q433 residues) expressed in Escherichia coli BL21 at 1 uM by Kinomescan method relative to control; in short: as §1
[19] = molecular target: Inhibitor of nuclear factor kappa-B kinase subunit epsilon (Homo sapiens) (UniProt Q14164); assay: Binding affinity to wild-type human full length IKK-epsilon (M1 to V716 residues) expressed in HEK293 cells at 1 uM by Kinomescan method relative to control; format: cell-based
Chain of Inhibitor of nuclear factor kappa-B kinase subunit epsilon (Homo sapiens) (Q14164 whole entry, the tested form may be a part): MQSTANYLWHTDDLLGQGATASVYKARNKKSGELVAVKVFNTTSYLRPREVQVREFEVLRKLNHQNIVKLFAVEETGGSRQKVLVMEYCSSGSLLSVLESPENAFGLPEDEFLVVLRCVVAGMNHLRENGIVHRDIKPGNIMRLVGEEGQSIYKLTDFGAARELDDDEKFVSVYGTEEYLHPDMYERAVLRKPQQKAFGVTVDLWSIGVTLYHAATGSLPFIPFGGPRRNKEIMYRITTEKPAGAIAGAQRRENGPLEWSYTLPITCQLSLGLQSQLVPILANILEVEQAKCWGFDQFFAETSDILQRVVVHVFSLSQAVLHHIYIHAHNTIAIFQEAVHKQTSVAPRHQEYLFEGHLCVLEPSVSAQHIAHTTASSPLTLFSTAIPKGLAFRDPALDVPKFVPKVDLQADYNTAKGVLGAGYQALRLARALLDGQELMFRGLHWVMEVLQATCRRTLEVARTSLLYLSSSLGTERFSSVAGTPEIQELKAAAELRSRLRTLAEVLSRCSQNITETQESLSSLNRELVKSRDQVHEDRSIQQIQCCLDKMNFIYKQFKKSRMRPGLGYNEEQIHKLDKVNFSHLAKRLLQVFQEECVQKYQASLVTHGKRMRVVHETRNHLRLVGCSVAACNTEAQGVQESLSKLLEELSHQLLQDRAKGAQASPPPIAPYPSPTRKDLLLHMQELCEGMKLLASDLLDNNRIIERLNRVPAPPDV

[20] = molecular target: Receptor-type tyrosine-protein kinase FLT3 (Homo sapiens) (UniProt P36888); assay: Binding affinity to wild-type human partial length FLT3 (V592 to Y969 residues) expressed in Escherichia coli BL21 at 1 uM by Kinomescan method relative to control
[21] = molecular target: Cyclin-dependent kinase-like 2 (Homo sapiens) (UniProt Q92772); assay: Binding affinity to wild-type human partial length CDKL2 (M1 to D327 residues) expressed in Escherichia coli BL21 at 1 uM by Kinomescan method relative to control
[22] = molecular target: Maternal embryonic leucine zipper kinase (Homo sapiens) (UniProt Q14680); assay: Binding affinity to wild-type human full length MELK (M1 to V651 residues) expressed in Escherichia coli BL21 at 1 uM by Kinomescan method relative to control; in short: as §1
Chain of Maternal embryonic leucine zipper kinase (Homo sapiens) (Q14680 whole entry, looked up, the tested form may be a part): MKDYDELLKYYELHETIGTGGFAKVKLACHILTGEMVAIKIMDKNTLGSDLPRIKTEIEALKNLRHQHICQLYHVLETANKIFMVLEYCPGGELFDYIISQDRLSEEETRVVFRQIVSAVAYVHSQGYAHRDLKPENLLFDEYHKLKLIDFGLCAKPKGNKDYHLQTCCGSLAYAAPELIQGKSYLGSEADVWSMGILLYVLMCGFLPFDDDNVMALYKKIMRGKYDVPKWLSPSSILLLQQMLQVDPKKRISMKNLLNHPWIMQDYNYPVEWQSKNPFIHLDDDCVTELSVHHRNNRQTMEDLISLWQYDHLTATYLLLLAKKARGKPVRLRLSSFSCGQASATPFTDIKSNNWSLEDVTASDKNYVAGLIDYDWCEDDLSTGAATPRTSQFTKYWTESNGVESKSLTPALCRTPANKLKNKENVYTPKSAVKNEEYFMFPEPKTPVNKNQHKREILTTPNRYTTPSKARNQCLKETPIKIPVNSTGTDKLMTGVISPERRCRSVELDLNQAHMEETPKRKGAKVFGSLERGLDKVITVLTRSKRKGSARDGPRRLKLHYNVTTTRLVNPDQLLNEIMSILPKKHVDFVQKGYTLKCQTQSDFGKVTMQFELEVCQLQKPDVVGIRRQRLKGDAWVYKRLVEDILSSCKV

[23] = molecular target: 1-phosphatidylinositol 3-phosphate 5-kinase (Homo sapiens) (UniProt Q9Y2I7); assay: Binding affinity to wild-type human partial length PIKFYVE (F1512 to C2098 residues) expressed in HEK293 cells at 1 uM by Kinomescan method relative to control; format: cell-based
[24] = molecular target: Mitotic checkpoint serine/threonine-protein kinase BUB1 (Homo sapiens) (UniProt O43683); assay: Binding affinity to wild-type human partial length BUB1 (Q724 to K1085 residues) expressed in HEK293 cells at 1 uM by Kinomescan method relative to control; format: cell-based
Chain of Mitotic checkpoint serine/threonine-protein kinase BUB1 (Homo sapiens) (O43683 whole entry, looked up, the tested form may be a part): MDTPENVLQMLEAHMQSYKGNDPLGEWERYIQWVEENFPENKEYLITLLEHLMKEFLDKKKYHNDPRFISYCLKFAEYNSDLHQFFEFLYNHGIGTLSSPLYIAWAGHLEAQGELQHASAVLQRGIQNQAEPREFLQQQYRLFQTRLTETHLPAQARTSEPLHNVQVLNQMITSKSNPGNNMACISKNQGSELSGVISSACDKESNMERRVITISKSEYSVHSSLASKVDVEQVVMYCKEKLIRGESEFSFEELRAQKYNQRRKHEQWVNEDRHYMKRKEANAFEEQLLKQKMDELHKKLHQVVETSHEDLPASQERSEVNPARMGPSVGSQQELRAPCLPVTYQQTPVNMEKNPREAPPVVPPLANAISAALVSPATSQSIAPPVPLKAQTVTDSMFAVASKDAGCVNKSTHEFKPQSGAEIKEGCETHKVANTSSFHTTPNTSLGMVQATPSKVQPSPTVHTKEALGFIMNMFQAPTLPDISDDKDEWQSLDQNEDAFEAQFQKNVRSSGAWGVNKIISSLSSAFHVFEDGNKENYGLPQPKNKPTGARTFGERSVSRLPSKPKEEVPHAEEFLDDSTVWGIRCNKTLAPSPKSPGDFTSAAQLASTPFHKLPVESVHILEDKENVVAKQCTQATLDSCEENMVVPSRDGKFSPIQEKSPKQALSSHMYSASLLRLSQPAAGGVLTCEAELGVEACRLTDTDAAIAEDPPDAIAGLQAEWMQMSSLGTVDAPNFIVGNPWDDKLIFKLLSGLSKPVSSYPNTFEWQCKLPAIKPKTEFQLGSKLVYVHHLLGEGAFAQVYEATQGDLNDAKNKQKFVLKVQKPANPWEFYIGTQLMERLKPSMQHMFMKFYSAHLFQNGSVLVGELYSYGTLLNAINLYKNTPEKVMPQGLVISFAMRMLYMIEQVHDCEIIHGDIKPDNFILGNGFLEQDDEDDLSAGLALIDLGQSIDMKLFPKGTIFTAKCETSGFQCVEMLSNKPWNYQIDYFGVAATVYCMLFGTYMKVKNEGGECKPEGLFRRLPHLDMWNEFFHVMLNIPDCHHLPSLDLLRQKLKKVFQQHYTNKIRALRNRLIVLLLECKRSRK

[25] = system: Hepatocyte growth factor receptor (Homo sapiens), P08581 [M1250T]; assay: Binding affinity to human partial length MET M1250T mutant (D1010 to S1367 residues) expressed in Escherichia coli BL21 at 1 uM by Kinomescan method relative to control

| Structure (SMILES) | Activity [1] [%] | Activity [2] [%] | Activity [3] [%] | Activity [4] [%] | Activity [5] [%] | Activity [6] [%] | Activity [7] [%] | Activity [8] [%] | Activity [9] [%] | Activity [10] [%] | Activity [11] [%] | Activity [12] [%] | Activity [13] [%] | Activity [14] [%] | Activity [15] [%] | Activity [16] [%] | Activity [17] [%] | Activity [18] [%] | Activity [19] [%] | Activity [20] [%] | also measured |
| --- | --- | --- | --- | --- | --- | --- | --- | --- | --- | --- | --- | --- | --- | --- | --- | --- | --- | --- | --- | --- | --- |
| CCC(=O)Nc1ccc(C(=O)Nc2ccc(Nc3ncc4c(n3)N(C)c3ccc(C)cc3C(=O)N4C)cc2)cc1 | 88 | 83 | 100 | 89 | 72 | 76 | 100 | 100 | 91 | 86 | 77 | 97 | 98 | 80 | 95 | 65 | 77 | 94 | 68 | 100 | Activity [21]: 100%; Activity [22]: 78%; Activity [23]: 98%; Activity [24]: 98%; Activity [25]: 93% |
| C=CC(=O)Nc1ccc(C(=O)Nc2ccc(Nc3ncc4c(n3)N(C)c3ccc(C)cc3C(=O)N4C)cc2)cc1 | 89 | 90 | 100 | 100 | 83 | 83 | 100 | 56 | 100 | 90 | 77 | 100 | 97 | 92 | 98 | 92 | 96 | 93 | 88 | 100 | Activity [21]: 86%; Activity [22]: 97%; Activity [23]: 100%; Activity [24]: 95%; Activity [25]: 93% |
